Activity calls are given as the source filed them. The calls are words filed in the database; no cut-off is given here.
Target: T1, Sphingosine kinase 2 (Homo sapiens) (UniProt Q9NRA0)
T1 sequence (whole entry): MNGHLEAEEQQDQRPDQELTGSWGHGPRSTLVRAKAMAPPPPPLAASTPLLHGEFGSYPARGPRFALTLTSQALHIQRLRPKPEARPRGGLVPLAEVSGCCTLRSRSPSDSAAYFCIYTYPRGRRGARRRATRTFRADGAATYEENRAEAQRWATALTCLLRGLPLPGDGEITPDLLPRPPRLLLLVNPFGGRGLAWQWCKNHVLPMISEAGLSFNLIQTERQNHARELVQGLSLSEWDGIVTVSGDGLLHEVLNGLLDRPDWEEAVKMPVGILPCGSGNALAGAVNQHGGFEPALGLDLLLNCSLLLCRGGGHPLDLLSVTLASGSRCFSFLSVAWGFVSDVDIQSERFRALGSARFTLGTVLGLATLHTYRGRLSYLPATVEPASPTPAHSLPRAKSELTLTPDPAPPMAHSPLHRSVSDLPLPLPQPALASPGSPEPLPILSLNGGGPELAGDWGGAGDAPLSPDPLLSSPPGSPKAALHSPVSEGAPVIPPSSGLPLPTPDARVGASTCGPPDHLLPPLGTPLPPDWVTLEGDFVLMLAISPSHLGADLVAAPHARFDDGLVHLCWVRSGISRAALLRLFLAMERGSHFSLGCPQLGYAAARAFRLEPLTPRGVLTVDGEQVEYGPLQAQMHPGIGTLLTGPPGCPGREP
Test: Inhibition of SPHK2 in human U937 cells assessed as effect on sphingosine levels at 0.1 to 1 uM after 2 hrs by LC-MS/MS analysis
Type: cell-based
Method in brief: (§1)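 U937 human histiocytic lymphoma cells (express both SphK isotypes) incubated with compound for 2 h, pelleted, lysed; 2–3 × 10⁶ cells extracted in methanol:chloroform (3:1) with D7-S1P/D7-sphingosine internal standards, KOH hydrolysis, then S1P and sphingosine measured by LC-MS-MS. Expressed as pmol per 10⁶ cells; duplicate experiments; unpaired t test against control.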

SMILES | inhibition
N=C(N)N1CCC[C@H]1Cc1nc(-c2ccc(Nc3nc(-c4ccc(-c5ccccc5)cc4)cs3)cc2)no1 | Active
N=C(N)N1CCC[C@H]1Cc1nc(-c2ccc(Nc3nc(-c4cccc(C(F)(F)F)c4)cs3)cc2)no1 | Active

Target: T2, Sphingosine kinase 2 (Mus musculus, UniProt Q9JIA7)
T2 sequence (Q9JIA7 whole entry): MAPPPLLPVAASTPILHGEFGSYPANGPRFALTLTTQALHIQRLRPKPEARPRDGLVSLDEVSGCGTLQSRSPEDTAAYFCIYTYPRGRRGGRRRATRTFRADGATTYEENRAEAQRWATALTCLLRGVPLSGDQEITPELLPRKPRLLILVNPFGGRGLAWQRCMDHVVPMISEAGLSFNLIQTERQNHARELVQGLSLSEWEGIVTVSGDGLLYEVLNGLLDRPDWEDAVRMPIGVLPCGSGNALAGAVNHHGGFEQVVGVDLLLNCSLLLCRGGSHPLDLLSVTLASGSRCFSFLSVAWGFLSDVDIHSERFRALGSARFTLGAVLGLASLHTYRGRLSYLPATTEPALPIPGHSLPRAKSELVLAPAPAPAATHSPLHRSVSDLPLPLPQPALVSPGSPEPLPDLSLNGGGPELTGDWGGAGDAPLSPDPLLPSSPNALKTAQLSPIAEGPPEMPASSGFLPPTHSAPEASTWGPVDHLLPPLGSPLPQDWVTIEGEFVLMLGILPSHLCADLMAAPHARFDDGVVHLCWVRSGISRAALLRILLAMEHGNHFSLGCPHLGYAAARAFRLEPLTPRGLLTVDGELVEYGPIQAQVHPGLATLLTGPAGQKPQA
Test: Inhibition of recombinant mouse SPHK2 using sphingosine as substrate in presence ATP

SMILES | Ki [nM]
CCCCCCCCc1ccc2cc(-c3noc(C4CCCN4C(=N)N)n3)ccc2c1 (single isomer, unassigned) | 1300

Target: T3, Sphingosine kinase 1 (Homo sapiens, UniProt Q9NYA1)
Test: Inhibition of recombinant human SPHK1 using sphingosine as substrate in presence ATP
Method in brief: (§2)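 Recombinant human SphK1 or SphK2 from cell lysate, briefly incubated with or without compound at 0.3 μM, sphingosine (5 μM for SphK1, 10 μM for SphK2) and 250 μM γ-[³²P]ATP. Radiolabelled S1P extracted, resolved by TLC and counted by scintillation. Activity reported as % of no-inhibitor control; triplicate.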

T3 sequence (Q9NYA1 whole entry): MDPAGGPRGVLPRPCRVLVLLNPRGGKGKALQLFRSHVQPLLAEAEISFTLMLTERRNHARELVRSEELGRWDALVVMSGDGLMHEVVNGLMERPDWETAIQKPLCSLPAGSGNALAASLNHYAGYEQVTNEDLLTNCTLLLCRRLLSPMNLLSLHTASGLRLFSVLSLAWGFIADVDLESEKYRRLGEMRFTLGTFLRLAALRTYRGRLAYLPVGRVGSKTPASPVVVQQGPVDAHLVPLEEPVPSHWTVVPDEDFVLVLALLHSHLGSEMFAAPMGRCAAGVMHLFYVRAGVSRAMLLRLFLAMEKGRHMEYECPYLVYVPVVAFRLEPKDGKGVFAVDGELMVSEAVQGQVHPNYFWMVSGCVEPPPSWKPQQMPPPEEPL

SMILES | Ki [nM]
CCCCCCCCc1ccc2cc(-c3noc(C4CCCN4C(=N)N)n3)ccc2c1 (single isomer, unassigned) | 12000

Target: T1, Sphingosine kinase 2 (Homo sapiens)
Test: Inhibition of SPHK2 in human U937 cells assessed as effect on sphingosine levels at 0.3 to 1 uM after 2 hrs by LC-MS/MS analysis
Type: cell-based
Method in brief: as §1

SMILES | inhibition
N=C(N)N1CCC[C@H]1Cc1nc(-c2ccc(Nc3nc(-c4ccc(-c5ccccc5)cc4)cs3)cc2)no1 | Active

Target: T1, Sphingosine kinase 2 (Homo sapiens)
Test: Inhibition of recombinant human SPHK2 using sphingosine as substrate up to 1 uM after 30 mins in presence of gamma-[32P]-ATP by liquid scintillation counting

SMILES | inhibition
CN(c1ccc(-c2noc(C[C@@H]3CCCN3C(=N)N)n2)cc1)c1nc(-c2ccc(-c3ccccc3)cc2)cs1 | inactive

Tested on: Mus musculus
Test: In vivo inhibition of SPHK2 in C57BL/6J mouse assessed as increase in S1P levels at 10 mg/kg, ip after 24 hrs by LC-MS/MS analysis
Type: functional, organism-based
Method in brief: (§3)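 Single intraperitoneal dose of 10 mg/kg in C57BL6/j mice, groups of 3 to 4; vehicle controls received an equal volume of 2% hydroxypropyl-β-cyclodextrin. Blood was sampled at set time points over 24 h. Whole blood (10 μl) was extracted in methanol:chloroform (3:1) with D7-S1P and D7-sphingosine internal standards, base-hydrolysed with KOH, and S1P quantified by reverse-phase C18 LC-MS-MS.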

SMILES | inhibition
N=C(N)N1CCC[C@H]1Cc1nc(-c2ccc(Nc3nc(-c4ccc(-c5ccccc5)cc4)cs3)cc2)no1 | inactive

Target: T1, Sphingosine kinase 2 (Homo sapiens)
Test: Inhibition of SPHK2 in human U937 cells assessed as decrease in S1P levels after 2 hrs by LC-MS/MS analysis
Type: cell-based
Method in brief: as §1

SMILES | inhibition
N=C(N)N1CCC[C@H]1Cc1nc(-c2ccc(Nc3nc(-c4ccc(-c5ccccc5)cc4)cs3)cc2)no1 | Dose-dependent effect
N=C(N)N1CCC[C@H]1Cc1nc(-c2ccc(Nc3nc(-c4cccc(C(F)(F)F)c4)cs3)cc2)no1 | Dose-dependent effect

Target: T1, Sphingosine kinase 2 (Homo sapiens)
Test: Inhibition of recombinant human SPHK2 assessed as residual activity at 0.3 uM using sphingosine as substrate after 30 mins in presence of gamma-[32P]-ATP by liquid scintillation counting relative to control
Method in brief: as §2

SMILES | Activity [%]
N=C(N)N1CCC[C@H]1Cc1nc(-c2ccc(Oc3nc(-c4ccc(C(F)(F)F)cc4)cs3)cc2)no1 | 55
N=C(N)N1CCC[C@H]1Cc1nc(-c2ccc(Nc3nc(-c4cc(C(F)(F)F)cc(C(F)(F)F)c4)cs3)cc2)no1 | 63
N=C(N)N1CCC[C@H]1Cc1nc(-c2ccc(Nc3nc(-c4ccc(-c5cccc(C(F)(F)F)c5)cc4)cs3)cc2)no1 | 85
N=C(N)N1CCC[C@H]1Cc1nc(-c2ccc(Nc3nc(-c4cc(C(F)(F)F)ccc4F)cs3)cc2)no1 | 48
N=C(N)N1CCC[C@H]1Cc1nc(-c2ccc(Nc3nc(-c4cc(F)cc(F)c4)cs3)cc2)no1 | 43
N=C(N)N1CCC[C@H]1Cc1nc(-c2ccc(Nc3nc(-c4ccc(-c5ccccc5)cc4)cs3)cc2)no1 | 27
N=C(N)N1CCC[C@H]1Cc1nc(-c2ccc(Nc3nc(-c4cccc(C(F)(F)F)c4)cs3)cc2)no1 | 28
N=C(N)N1CCC[C@H]1Cc1nc(-c2ccc(Nc3nc(-c4cc(F)cc(C(F)(F)F)c4)cs3)cc2)no1 | 30
N=C(N)N1CCC[C@H]1Cc1nc(-c2ccc(Nc3nc(-c4ccc(-c5ccc(F)cc5)cc4)cs3)cc2)no1 | 31
N=C(N)N1CCC[C@H]1Cc1nc(-c2ccc(Nc3nc(-c4ccc(F)c(C(F)(F)F)c4)cs3)cc2)no1 | 33
N=C(N)N1CCC[C@H]1Cc1nc(-c2ccc(Nc3nc(-c4ccc(OC(F)(F)F)cc4)cs3)cc2)no1 | 44
N=C(N)N1CCC[C@H]1Cc1nc(-c2ccc(Nc3nc(-c4cccc(OC(F)(F)F)c4)cs3)cc2)no1 | 82
COc1ccc(-c2csc(Nc3ccc(-c4noc(C[C@@H]5CCCN5C(=N)N)n4)cc3)n2)cc1OC | 100
COc1ccc(-c2csc(Nc3ccc(-c4noc(C[C@@H]5CCCN5C(=N)N)n4)cc3)n2)cc1Cl | 71
N=C(N)N1CCC[C@H]1Cc1nc(-c2ccc(Nc3nc(-c4ccc(-c5ccc(C(F)(F)F)cc5)cc4)cs3)cc2)no1 | 96
CN(c1ccc(-c2noc(C[C@@H]3CCCN3C(=N)N)n2)cc1)c1nc(-c2ccc(-c3ccccc3)cc2)cs1 | 100
N=C(N)N1CCC[C@H]1Cc1nc(-c2ccc(Nc3nc(-c4ccc(C(F)(F)F)cc4)cs3)cc2)no1 | 36
COc1ccc(-c2csc(Nc3ccc(-c4noc(C[C@@H]5CCCN5C(=N)N)n4)cc3)n2)cc1 | 100

Next, values leading:

Activity [%] | SMILES
94 | N=C(N)N1CCC[C@H]1Cc1nc(-c2ccc(Nc3nc(-c4ccncc4)cs3)cc2)no1
67 | Cc1ccc(-c2csc(Nc3ccc(-c4noc(C[C@@H]5CCCN5C(=N)N)n4)cc3)n2)cc1C
67 | N=C(N)N1CCC[C@H]1Cc1nc(-c2ccc(Nc3nc(-c4cc5ccccc5o4)cs3)cc2)no1
73 | N=C(N)N1CCC[C@H]1Cc1nc(-c2ccc(Nc3nc(-c4cccc(-c5ccccc5)c4)cs3)cc2)no1
45 | N=C(N)N1CCC[C@H]1Cc1nc(-c2ccc(Nc3nc(-c4cccc(Cl)c4)cs3)cc2)no1
72 | N=C(N)N1CCC[C@H]1Cc1nc(-c2ccc(Nc3nc(-c4ccccc4C(F)(F)F)cs3)cc2)no1
45 | N=C(N)N1CCC[C@H]1Cc1nc(-c2ccc(Nc3nc(-c4cccc(F)c4)cs3)cc2)no1
55 | N=C(N)N1CCC[C@H]1Cc1nc(-c2ccc(Nc3nc(-c4ccc(F)cc4)cs3)cc2)no1
83 | N=C(N)N1CCC[C@H]1Cc1nc(-c2ccc(Nc3nc(-c4ccccc4)cs3)cc2)no1
44 | N=C(N)N1CCC[C@H]1Cc1nc(-c2ccc(Nc3nc(-c4ccccc4F)cs3)cc2)no1
80 | Cc1ccc(-c2csc(Nc3ccc(-c4noc(C[C@@H]5CCCN5C(=N)N)n4)cc3)n2)cc1
46 | N=C(N)N1CCC[C@H]1Cc1nc(-c2ccc(Nc3nc(-c4ccc(Cl)c(Cl)c4)cs3)cc2)no1
94 | N=C(N)N1CCC[C@H]1Cc1nc(-c2ccc(Nc3nc(-c4cccnc4)cs3)cc2)no1
100 | COc1cccc(-c2csc(Nc3ccc(-c4noc(C[C@@H]5CCCN5C(=N)N)n4)cc3)n2)c1
46 | N=C(N)N1CCC[C@H]1Cc1nc(-c2ccc(Nc3nc(-c4ccc(Br)cc4)cs3)cc2)no1
44 | N=C(N)N1CCC[C@H]1Cc1nc(-c2ccc(Nc3nc(-c4cccc(Br)c4)cs3)cc2)no1
51 | N=C(N)N1CCC[C@H]1Cc1nc(-c2ccc(Nc3nc(-c4ccc(F)c(F)c4)cs3)cc2)no1
51 | N=C(N)N1CCC[C@H]1Cc1nc(-c2ccc(Nc3nc(-c4ccc(Cl)cc4)cs3)cc2)no1

Target: T4, Sphingosine kinase 2 (Homo sapiens, UniProt Q9NRA0)
T4 sequence (Q9NRA0 whole entry): T1 sequence (whole entry)
Test: Inhibition of recombinant human SPHK2 at using sphingosine as substrate after 30 mins in presence of gamma-[32P]-ATP by liquid scintillation counting

SMILES | Ki [nM]
N=C(N)N1CCC[C@H]1Cc1nc(-c2ccc(Nc3nc(-c4ccc(-c5ccccc5)cc4)cs3)cc2)no1 | 90
N=C(N)N1CCC[C@H]1Cc1nc(-c2ccc(Nc3nc(-c4cccc(C(F)(F)F)c4)cs3)cc2)no1 | 90
N=C(N)N1CCC[C@H]1Cc1nc(-c2ccc(Nc3nc(-c4cc(F)cc(C(F)(F)F)c4)cs3)cc2)no1 | 170
N=C(N)N1CCC[C@H]1Cc1nc(-c2ccc(Nc3nc(-c4ccc(F)c(C(F)(F)F)c4)cs3)cc2)no1 | 170
N=C(N)N1CCC[C@H]1Cc1nc(-c2ccc(Nc3nc(-c4ccc(OC(F)(F)F)cc4)cs3)cc2)no1 | 250
N=C(N)N1CCC[C@H]1Cc1nc(-c2ccc(Nc3nc(-c4ccc(C(F)(F)F)cc4)cs3)cc2)no1 | 390

Tested on: Mus musculus
Test: In vivo inhibition of SPHK2 in C57BL/6J mouse assessed as increase in S1P levels at 10 mg/kg, ip after 2 to 6 hrs by LC-MS/MS analysis
Type: functional, organism-based
Method in brief: as §3

SMILES | inhibition
N=C(N)N1CCC[C@H]1Cc1nc(-c2ccc(Nc3nc(-c4ccc(-c5ccccc5)cc4)cs3)cc2)no1 | Active

Tested on: not listed separately
Test: Selectivity ratio of Ki for recombinant human SPHK1 to Ki for recombinant mouse SPHK2

SMILES | Ratio Ki
CCCCCCCCc1ccc2cc(-c3noc(C4CCCN4C(=N)N)n3)ccc2c1 (single isomer, unassigned) | 10

Target: T3, Sphingosine kinase 1

SMILES | Ki [nM]
CCCCCOc1ccc2cc(-c3noc([C@H]4[C@@H](O)CCN4C(=N)N)n3)ccc2c1 | 730
